In ChEMBL document CHEMBL1914380, “Polyalkoxybenzenes from plants. 5. Parsley seed extract in synthesis of azapodophyllotoxins featuring strong tubulin destabilizing activity in the sea urchin embryo and cell culture assays” (J Med Chem, 2011):
Activity calls are given as the source filed them. The rule behind the calls is not given here. Where a SMILES comes first, the peptide text is derived from it. The star is where a group is joined. Cbz = O=C(OCc1ccccc1)*; CH2F = FC*

Experiments:
Paracentrotus lividus [1] = test: Toxicity against Paracentrotus lividus embryo at 40 to 68 uM after 2.5 hrs; type: organism-based; details: in vivo
In short: (§1)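 P. lividus hatched blastulae exposed to compound; larval (pluteus) malformations, gastrulation and morphogenesis abnormalities, and developmental abnormalities/embryo death scored microscopically, the latter after 2.5 h of treatment.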

Paracentrotus lividus [2] = test: Antimitotic activity against Paracentrotus lividus embryo assessed as cleavage arrest treated 10 to 25 mins post fertilization followed by 45 to 60 mins before the first mitotic cycle completion by sea urchin embryo assay; type: functional
Paracentrotus lividus [3] = test: Antimitotic activity against Paracentrotus lividus embryo assessed as cleavage alteration treated 10 to 25 mins post fertilization followed by 45 to 60 mins before the first mitotic cycle completion by sea urchin embryo assay; type: functional
Paracentrotus lividus [4] = test: Induction of apoptosis in Paracentrotus lividus embryo assessed as developmental abnormalities at 40 to 68 uM after 2.5 hrs; type: functional, organism-based; in short: as §1
Jurkat [5] = test: Cell cycle arrest in human Jurkat cells assessed as accumulation of cells in G0/G1 phase at 2 uM after 24 hrs by propidium iodide staining-based flow cytometry; type: functional
In short: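 Jurkat cells treated 24 h; DNA content after propidium iodide staining measured by flow cytometry for cell cycle distribution.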

Paracentrotus lividus [6] = test: Antimitotic activity against Paracentrotus lividus embryo assessed as larval malformation at 4 to 5 uM post hatching by microscopic analysis; type: functional, organism-based; in short: as §1
Paracentrotus lividus [7] = test: Antimitotic activity against Paracentrotus lividus embryo assessed as abnormal gastrula formation at 10 to 20 uM by microscopic analysis; type: functional, organism-based; in short: as §1
Jurkat [8] = test: Induction of apoptosis in human Jurkat cells assessed as reduction in procaspase-8 levels at 2 uM after 24 hrs by Western blotting; type: functional, cell-based
In short: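 Jurkat cells treated 24 h; total lysates prepared in SDS–Laemmli sample buffer and immunoblotted with anti-procaspase-8 monoclonal antibody; β-actin as loading control.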

Paracentrotus lividus [9] = test: Antimitotic activity against Paracentrotus lividus embryo assessed as embryo spinning treated 10 to 25 mins post fertilization followed by 45 to 60 mins before the first mitotic cycle completion by sea urchin embryo assay; type: functional
A549 [10] = test: Inhibition of microtubule polymerization in human A549 cells assessed as total disruption of interphase microtubule network at > 5 uM after 8 hrs by immunofluorescence microscopy; type: cell-based
A549 [11] = test: Cytotoxicity against human A549 cells assessed as cell viability after 24 hrs by MTT assay; type: functional, cell-based; details: A549, 24 h
In short: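 A549 human lung carcinoma cells; growth inhibition measured by MTT assay. IC50 derived from dose-response curves, mean ± SD of three independent experiments.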

P388 = test: Cytotoxicity against mouse P388 cells assessed as cell viability after 48 hrs by trypan blue exclusion assay; type: functional, cell-based; details: P388, 48 h
A549 [12] = test: Cell cycle arrest in human A549 cells at 50 uM after 24 hrs using propidium iodide staining by flow cytometry; type: functional, cell-based
Jurkat [13] = test: Induction of apoptosis in human Jurkat cells assessed as hypodyploid cells at 50 nM after 48 hrs by annexin-V FITC/7-ADD staining-based flow cytometric analysis in presence of 50 uM Z-VAD-fmk pan-caspase inhibitor; type: functional
A549 [14] = test: Inhibition of microtubule polymerization in human A549 cells assessed as total disruption of interphase microtubule network at 0.5 uM after 8 hrs by immunofluorescence microscopy; type: cell-based
In short: (§2)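 A549 cells incubated 8 h with compound at 0.1, 0.5, 1 and 5 μM; DMSO vehicle as negative control. Microtubules labelled by indirect immunofluorescence and examined by fluorescence microscopy. Value is the concentration giving total interphase microtubule disassembly, from three independent experiments.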

Paracentrotus lividus [15] = test: Toxicity against Paracentrotus lividus embryo post hatching; type: organism-based; details: in vivo
A549 [16] = test: Inhibition of microtubule polymerization in human A549 cells assessed as total disruption of interphase microtubule network at 5 uM after 8 hrs by immunofluorescence microscopy; type: cell-based; in short: as §2
A549 [17] = test: Inhibition of microtubule polymerization in human A549 cells assessed as total disruption of interphase microtubule network at 1 uM after 8 hrs by immunofluorescence microscopy; type: cell-based; in short: as §2
A549 [18] = test: Inhibition of microtubule polymerization in human A549 cells assessed as total disruption of interphase microtubule network at 0.1 uM after 8 hrs by immunofluorescence microscopy; type: cell-based; in short: as §2
Jurkat [19] = test: Induction of apoptosis in human Jurkat cells assessed as procaspase-2 cleavage at 50 nM after 48 hrs by Western blotting; type: functional, cell-based
In short: (§3)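 Jurkat cells treated at 50 nM for 24 or 48 h; untreated control, etoposide 2 μM 24 h as comparator. Total lysates prepared in SDS-Laemmli buffer and immunoblotted with monoclonal anti-caspase-9, anti-caspase-2 and anti-procaspase-8 antibodies. β-Actin served as loading control.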

Jurkat [20] = test: Cytotoxicity against human Jurkat cells assessed as cell viability after 48 hrs by trypan blue exclusion assay; type: functional, cell-based
In short: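 Jurkat T-leukemia cells; proliferation inhibition measured by trypan blue assay, giving IC50.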

Jurkat [21] = test: Induction of apoptosis in human Jurkat cells assessed as procaspase-2 cleavage at 50 nM after 24 hrs by Western blotting; type: functional, cell-based; in short: as §3
Jurkat [22] = test: Induction of apoptosis in human Jurkat cells assessed as cells with active form of caspase-3 at 50 nM after 48 hrs by annexin-V FITC/7-ADD staining-based flow cytometric analysis (reference value: 7.1%); type: functional
Jurkat [23] = test: Induction of apoptosis in human Jurkat cells assessed as procaspase-9 cleavage at 50 nM after 24 hrs by Western blotting; type: functional, cell-based; in short: as §3
Jurkat [24] = test: Cell cycle arrest in human Jurkat cells assessed as accumulation of cells in G2/M phase at 20 nM after 24 hrs by propidium iodide staining-based flow cytometry; type: functional
In short: (§4)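 Jurkat cells treated for 24 h, then stained with propidium iodide. DNA content analysed by flow cytometry for cell-cycle distribution.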

Jurkat [25] = test: Induction of apoptosis in human Jurkat cells assessed as procaspase-9 cleavage at 50 nM after 48 hrs by Western blotting; type: functional, cell-based; in short: as §3
Jurkat [26] = test: Induction of apoptosis in human Jurkat cells assessed as PARP cleavage at 50 nM after 48 hrs by annexin-V FITC/7-ADD staining-based flow cytometric analysis (reference value: 6.5%); type: functional
Jurkat [27] = test: Induction of apoptosis in human Jurkat cells assessed as hypodyploid cells at 50 nM after 48 hrs by annexin-V FITC/7-ADD staining-based flow cytometric analysis (reference value: 12.2%); type: functional
Jurkat [28] = test: Induction of apoptosis in human Jurkat cells assessed as reduction in procaspase-8 levels at 50 nM after 48 hrs by Western blotting; type: functional, cell-based; in short: as §3
Jurkat [29] = test: Cell cycle arrest in human Jurkat cells assessed as accumulation of cells in G2/M phase at 25 nM after 24 hrs by propidium iodide staining-based flow cytometry; type: functional; in short: as §4
A549 [30] = test: Cell cycle arrest in human A549 cells assessed as accumulation of cells in G2/M phase after 24 hrs by propidium iodide staining-based flow cytometry; type: functional; details: A549, 24 h

| SMILES | EC (Paracentrotus lividus [2]) | EC (Paracentrotus lividus [3]) | EC (Paracentrotus lividus [9]) | IC50 (A549 [11]) | inhibition (A549 [14]) | inhibition (A549 [16]) | inhibition (A549 [17]) | inhibition (A549 [18]) | Activity (Jurkat [19]) | IC50 (Jurkat [20]) | Activity (Jurkat [21]) | Activity (Jurkat [22]) | Activity (Jurkat [23]) | Activity (Jurkat [25]) | Activity (Jurkat [26]) | Activity (Jurkat [27]) | Activity (Jurkat [28]) | other results |
| --- | --- | --- | --- | --- | --- | --- | --- | --- | --- | --- | --- | --- | --- | --- | --- | --- | --- | --- |
| COc1cc([C@@H]2c3cc4c(cc3[C@@H](O[C@@H]3O[C@@H]5CO[C@@H](C)O[C@H]5[C@H](O)[C@H]3O)[C@H]3COC(=O)[C@H]23)OCO4)cc(OC)c1O [ETOPOSIDE] | >68000 nM | 2000 nM | >68000 nM |  |  |  |  |  |  |  |  |  |  |  |  |  |  | Activity (Paracentrotus lividus [1]): Toxic; Activity (Paracentrotus lividus [4]): Active; Activity (Jurkat [5]): Active; Activity (Paracentrotus lividus [6]): Active; Activity (Paracentrotus lividus [7]): Active; Activity (Jurkat [8]): Active |
| COc1cc(-c2c3c(nc4cc5c(cc24)OCO5)COC3=O)cc(OC)c1OC | >4000 nM | >4000 nM | >4000 nM | 11900 nM |  |  |  |  |  |  |  |  |  |  |  |  |  | inhibition (A549 [10]): Active; IC50 (P388): > 253000 nM; Activity (A549 [12]): inactive |
| COC(=O)C[C@H](NC(=O)[C@H](C)NC(=O)[C@@H](NC(=O)OCc1ccccc1)C(C)C)C(=O)CF (Cbz-Val-Ala-Asp(OMe)-CH2F) |  |  |  |  |  |  |  |  |  |  |  |  |  |  |  |  |  | Activity (Jurkat [13]): 28.4% |
| COc1cc(C2C3=C(COC3=O)Nc3cc4c(cc32)CCCC4)cc(OC)c1OC (stereo not drawn) | 200 nM | 50 nM | 100 nM | 56.5 nM | Active | Active | Active | Active |  |  |  |  |  |  |  |  |  | Activity (Paracentrotus lividus [15]): Toxic |
| COc1ccc2c(c1)NC1=C(C(=O)OC1)C2c1cc(OC)c2c(c1)OCO2 (stereo not drawn) | 5 nM | 0.5 nM | 50 nM | 15.1 nM | Active | Active | Active | Active | Active | 17.5 nM | Active | 27.8% | Active | Active | 38.3% | 54.9% | inactive | Activity (Jurkat [24]): Active |
| COc1cc([C@@H]2c3cc4c(cc3[C@H](O)[C@H]3COC(=O)[C@H]23)OCO4)cc(OC)c1OC [PODOFILOX] | 50 nM | 20 nM | 500 nM | 7.47 nM | Active | Active | Active | Active | Active | 25 nM | Active | 28% | Active | Active | 40.7% | 55.6% | inactive | Activity (Jurkat [29]): Active; EC50 (A549 [30]): 16.5 nM |
